# Only some compounds are listed: those with a hit (about 2.9% of all), similar ones and a draw of the others.
# PGC1a acetyl inh: lowers PGC1a acetylation signal in U2OS cells; AlphaScreen anti-acetyl-lysine; with virally co-expressed GCN5 acetyltransferase; inhibition, % at 15.6 µM; hit rate 0.17% among 350,000;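 active = every replicate shows inhibition of at least 40%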;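 note: 0% = neutral control wells and 100% = positive control wells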
# Vif imaging: blocks HIV Vif function | HEK293T cells, Vif self-association by quenched fluorescence, imaging, 24 h | inhibition, % at 7.49 µM | hit rate 0.35% among 340,000; in the data active = inhibition above about 50%, passing the limit was not always enough
# rRNA inh HTS: inhibits bacterial ribosomal RNA function over humanized ribosomes; E. coli WT GFP vs humanized-ribosome RFP mutants, fluorescence, 24 h; active compounds read low; DMSO median 0, no signal -100; GFP signal change (wild-type ribosome), % (no concentration beside the values); hit rate 1.6% among 350,000; AID 720706;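 active = significant combined selectivity score with lowered wild-type GFP, culture density cut under 30%, mutant RFP and density less affected; inactive = any of these conditions unmet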
# Cneo AK release: causes C. neoformans cell lysis; adenylate kinase release luminescence, 4 h; normalised: neutral wells 0, clomiphene wells 100; lysis activity, % at 15 µM; hit rate 0.2% among 360,000;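 active = mean lysis activity across replicates of at least 80%, whatever share of replicates individually reach that level; inactive = mean lysis activity below 80%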
#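 Material: C. neoformans cells | Amount: Yeast cell density of 5 × 10^6 cells/mL | Medium: Fresh YPD growth medium | Dosing: Single dose | Times: Static 4 h at 37 °C with compound, 1 h detection | Detection: AK luminescence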
# PglD inh: PglD (C. jejuni) enzyme inhibition | purified PglD enzyme, DTNB colorimetric CoA detection | inhibition, % at 12.5 µM | hit rate 0.098% among 360,000 | AID 602405; in the data active = inhibition above about 16%, passing the limit was not always enough
# FGF22 binding: shifts melting point of recombinant human FGF22 | Q9HCT0 | recombinant FGF22 thermal shift, SYPRO orange fluorescence; percent of sucrose octasulfate shift, DMSO zero | activity (Tm shift, normalised), % at 9.99 µM | hit rate 1.5% among 340,000;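 active = mean Tm shift, scaled 0 neutral to 100 positive control, at about 1.3% or above, every replicate too, limit read from the data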
# Target sequence (Q9HCT0 whole entry, looked up): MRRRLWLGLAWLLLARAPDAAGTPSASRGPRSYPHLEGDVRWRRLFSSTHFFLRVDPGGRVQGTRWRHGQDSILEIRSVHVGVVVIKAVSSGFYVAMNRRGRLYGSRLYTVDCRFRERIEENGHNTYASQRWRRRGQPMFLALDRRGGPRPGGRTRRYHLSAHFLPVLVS
# PglD confirm: PglD (C. jejuni) inhibition confirmation; Purified C. jejuni PglD, DTNB absorbance 412 nm; shares compounds with PglD inh; 320 tested, under 10 active; inhibition, % at 20 µM;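 active = mean inhibition across replicates of at least 20% with every single replicate also at 20% or more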;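 note: initial rate of CoA release by acetyl transfer from AcCoA to the UDP-4-amino sugar; 0% = median of neutral control wells and 100% = median of positive control wells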
# Starred values were filed as active, the others as inactive; nt = no result given.
SMILES,PGC1a acetyl inh,Vif imaging,rRNA inh HTS,Cneo AK release,PglD inh,FGF22 binding,PglD confirm
COc1cc(C(=O)Nc2nnc(C(F)(F)F)s2)c([N+](=O)[O-])cc1OC,-1,31,0,1,43*,1,2
COc1ccc(-c2cc(NC(C)=O)c3ncc(-c4ccc(OC)c(OC)c4)n3c2)c(OC)c1,-20,24,2,-1,32*,0,1
Cc1ccc(S(=O)(=O)Nc2nc(C)c(C(=O)Nc3ccccc3)s2)cc1,-9,2,-13,22,4,nt,nt
C[C@H](CO)N1C[C@H](C)[C@@H](CN(C)S(=O)(=O)c2ccc(Cl)cc2)Oc2ccc(NC(=O)Cc3ccccc3)cc2CC1=O,4,nt,3,-1,1,0,nt
C[C@@H]1CCCCO[C@H](CN(C)C(=O)CCC(F)(F)F)[C@H](C)CN([C@H](C)CO)C(=O)c2cc(NS(=O)(=O)c3ccc(F)cc3)ccc2O1,-19,nt,2,3,1,0,nt
COc1ccc(/C(C)=N/Nc2ccc(C(=O)O)cc2)cc1OC,nt,1,nt,1,58*,nt,0
CCOC(=O)c1[nH]c(C)c(C)c1C,nt,2,nt,-2,25*,nt,-1
COc1cc(C(O)c2nc(-c3ccc(C)c(C)c3)cs2)ccc1F (stereo not given),-2,-7,-46,0,25*,0,8
C[C@@H]1CN([C@@H](C)CO)C(=O)c2cc(-c3ccc(F)cc3)cnc2O[C@H]1CN(C)C(=O)Cc1ccccc1,-1,nt,-8,0,4,0,nt
Cc1noc(C)c1S(=O)(=O)Nc1ccc2c(c1)C(=O)N([C@@H](C)CO)C[C@@H](C)[C@@H](CN(C)Cc1ccc(C(=O)O)cc1)OCCCC[C@H](C)O2,-12,nt,-1,0,7,1,nt
CC(C)NC(=O)N1C[C@H]2[C@@H](c3ccccc31)[C@H](CO)N2C(=O)c1ccc(F)cc1,-4,nt,2,-2,1,0,nt
CCCNC(=O)Nc1ccc2c(c1)C(=O)N(C)[C@H]1CC[C@H](CC(=O)Nc3ccccc3F)O[C@@H]1CO2,1,nt,-1,0,-1,0,nt
O=C(N/N=C/C(Br)=C/c1ccccc1)C1CC1,nt,-3,-19,nt,nt,0,nt
Cc1ccccc1-c1nc(-c2ccc(NC(=O)c3ccc(Br)o3)cc2)no1,-4,-35,nt,-7,31*,nt,2
CC=Cc1ccc2n(c1=O)C[C@H]1[C@H](CO)[C@@H](C(=O)Nc3ccccc3)[C@@H]2N1C(=O)CC1CC1 (mixture of isomers),-2,nt,-4,56,4,0,nt
c1ccc(CNCCN2CCNCC2)nc1,-3,3,nt,0,30*,nt,-50
CCOc1cc(C2NC(=O)NC(c3ccccc3)=C2C(C)=O)ccc1OC(C)=O (stereo not given),11,-4,7,2,23*,0,-4
COCC(=O)N1[C@@H](CO)[C@@H](c2ccccc2)C12CN(Cc1ccccc1)C2,-5,nt,0,nt,nt,1,nt
O=C(COc1cccc(F)c1)NNC(=O)c1cccc(-n2cccc2)c1,nt,0,9,nt,nt,0,nt
C[C@H](CO)N1C[C@H](C)[C@@H](CN(C)C(=O)CN(C)C)Oc2cc(C3=CCCC3)ccc2S1(=O)=O,-2,nt,7,-1,1,0,nt
CCn1cc(/C=N\NC(=O)c2ccc3c(c2)c(C)c(C)n3Cc2ccccc2)c(C)n1,-20,-2,nt,-1,32*,nt,-5
C[C@H]1CN([C@@H](C)CO)C(=O)c2cccc(NC(=O)C3CCCCC3)c2O[C@@H]1CN(C)S(C)(=O)=O,nt,nt,2,0,-4,0,nt
COCC(=O)Nc1ccc2c(c1)C(=O)N(C)[C@@H]1CC[C@@H](CC(=O)NC3Cc4ccccc4C3)O[C@@H]1CO2,38,nt,2,-2,4,0,nt
COCCNC(=O)CCCC(=O)NCCOC,2,0,nt,1,35*,nt,-2
CC(Sc1nnc(N)s1)C(=O)Nc1ccc(N2CCOCC2)cc1 (stereo not given),7,3,nt,0,21*,nt,0
SMILES,PGC1a acetyl inh,Vif imaging,rRNA inh HTS,Cneo AK release,PglD inh,FGF22 binding,PglD confirm
Cc1ccc(OCC(=O)N(C)CCc2ccccn2)cc1,12,9,7,0,24*,nt,-1
Cc1ccc2oc(=O)c(/C=C(\O)CC(C)C)nc2c1,-8,-5,nt,1,21*,nt,2
CC(=O)c1ccc(-n2c(CCC(=O)O)ccc2-c2cccs2)cc1,4,3,4,-1,4,0,nt
COc1ccc(-n2nnnc2SCC(=O)NCCc2ccccc2)cc1OC,nt,1,-19,nt,nt,42,nt
Cc1ccc(O)c(NC(=O)CN(C)S(=O)(=O)c2ccc(Cl)cc2)c1,-3,3,0,-2,30*,0,5
O=S(=O)(Nc1cccnc1)c1ccc(Br)c2ccccc12,-5,-3,1,3,66*,0,9
COc1ccc(C(=O)Nc2cccc(-c3nnc(-c4ccco4)o3)c2)cc1,0,-13,nt,0,-1,nt,nt
CC=Cc1ccc2n(c1=O)C[C@H]1[C@H](CO)[C@@H](C(=O)NC3CCCC3)N(CCC)[C@@H]21 (mixture of isomers),nt,nt,1,nt,nt,nt,nt
C[C@@H]1CN([C@@H](C)CO)C(=O)c2cc(NS(C)(=O)=O)ccc2O[C@@H](C)CCCCO[C@@H]1CN(C)S(=O)(=O)c1ccccc1,9,nt,-3,1,1,0,nt
O=C(COC(=O)c1cccc(F)c1)Nc1cccc(S(=O)(=O)N2CCCCC2)c1,-5,11,-9,0,22*,0,-2
O=C(Nc1ccc2nc3ccccc3nc2c1)c1ccc(Br)cc1,-3,4,nt,-1,-2,nt,nt
COc1ccc(NC(=O)CC2SC(=NCC3CCCO3)NC2=O)cc1 (stereo not given),1,-27,10,2,26*,0,-2
O=C(CNS(=O)(=O)c1ccc2ccccc2c1)OCc1nnc(-c2ccccc2)o1,-4,-1,nt,5,34*,nt,0
C[C@@H]1CN([C@@H](C)CO)C(=O)Cc2cc(NC(=O)Cc3cn(C)c4ccccc34)ccc2O[C@H]1CN(C)C(=O)Nc1ccc2c(c1)OCO2,-3,nt,-3,1,2,0,nt
C[C@@H]1CC=CC[C@H](c2ccccc2)NC(=O)[C@H](C)N(C)C(=O)c2ccccc2O1 (mixture of isomers),nt,nt,-3,nt,nt,nt,nt
O=C(NCCCN=C1NS(=O)(=O)c2ccccc21)c1ccncc1,5,5,nt,-5,25*,nt,2
O=S(=O)(Nc1ccc(Cl)cc1)c1cccc2nsnc12,6,6,-14,-6,21*,0,-5
O=C(O)c1ccc(/C=N/NC(=O)c2ccc(NS(=O)(=O)c3cccs3)cc2)cc1,-8,10,-4,-1,6,0,nt
CCc1nc2ccc(C(=O)NCCCn3ccnc3)cn2c1N(C)Cc1cccs1,-1,-2,3,-2,20*,0,-5
C[C@@H]1CN([C@@H](C)CO)S(=O)(=O)c2ccc(C3=CCCC3)cc2O[C@H]1CN(C)C(=O)Nc1ccc2c(c1)OCO2,-9,nt,2,49,3,0,nt
